According to ChEMBL document CHEMBL2151019, “Potent and selective inhibitors of PI3Kδ: obtaining isoform selectivity from the affinity pocket and tryptophan shelf” (Bioorg Med Chem Lett, 2012):
One block for each molecule: values may come before it.

How the values were obtained:
[1] = Selectivity ratio of IC50 for PI3Kbeta to IC50 for PI3Kdelta
Procedure, shortened: (§1)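 Ratios of biochemical IC50 values, each against the PI3Kδ IC50. Both IC50s come from the fluorescence polarization assay monitoring PIP2-to-PIP3 conversion by each Class I isoform.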

[2] = biological target: T1, Phosphatidylinositol 4,5-bisphosphate 3-kinase catalytic subunit delta isoform (Homo sapiens, UniProt O00329); experiment: Inhibition of PI3Kdelta-mediated AKT phosphorylation in B cells in presence of human serum; assay type: cell-based
T1 sequence (O00329 whole entry): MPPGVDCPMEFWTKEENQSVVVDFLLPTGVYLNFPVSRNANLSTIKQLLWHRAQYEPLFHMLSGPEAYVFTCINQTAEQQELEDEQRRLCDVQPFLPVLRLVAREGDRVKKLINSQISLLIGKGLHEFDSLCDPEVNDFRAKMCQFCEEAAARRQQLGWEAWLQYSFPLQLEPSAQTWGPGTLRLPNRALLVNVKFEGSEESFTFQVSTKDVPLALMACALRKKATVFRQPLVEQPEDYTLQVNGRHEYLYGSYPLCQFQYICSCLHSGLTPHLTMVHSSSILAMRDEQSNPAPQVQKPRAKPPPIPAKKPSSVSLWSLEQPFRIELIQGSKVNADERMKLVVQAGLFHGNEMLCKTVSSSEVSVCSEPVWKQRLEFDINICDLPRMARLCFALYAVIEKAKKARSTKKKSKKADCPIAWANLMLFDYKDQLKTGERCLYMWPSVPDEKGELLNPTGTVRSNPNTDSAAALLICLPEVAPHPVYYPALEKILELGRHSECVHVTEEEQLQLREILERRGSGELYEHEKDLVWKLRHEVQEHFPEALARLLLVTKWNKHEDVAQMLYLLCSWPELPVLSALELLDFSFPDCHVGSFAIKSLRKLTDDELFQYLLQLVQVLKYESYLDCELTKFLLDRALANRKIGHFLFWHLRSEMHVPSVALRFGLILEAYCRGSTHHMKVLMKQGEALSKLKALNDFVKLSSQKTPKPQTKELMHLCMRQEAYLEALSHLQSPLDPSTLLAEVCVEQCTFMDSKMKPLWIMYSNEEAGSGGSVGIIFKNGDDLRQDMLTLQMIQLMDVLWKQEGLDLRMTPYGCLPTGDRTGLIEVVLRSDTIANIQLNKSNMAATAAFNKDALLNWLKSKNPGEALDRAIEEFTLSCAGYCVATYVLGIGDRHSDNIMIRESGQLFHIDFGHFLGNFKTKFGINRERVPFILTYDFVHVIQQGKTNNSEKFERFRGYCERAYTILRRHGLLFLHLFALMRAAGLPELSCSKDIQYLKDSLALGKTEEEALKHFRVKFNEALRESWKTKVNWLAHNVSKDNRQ
Procedure, shortened: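 Cellular assay in the PI3Kδ-dependent B-cell cancer line Ri-1. Downstream pAKT measured with human serum added (serum-shifted); IC50 determined.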

[3] = Selectivity ratio of IC50 for PI3Kgamma to IC50 for PI3Kdelta; procedure, shortened: as §1
[4] = Selectivity ratio of IC50 for PI3Kalpha to IC50 for PI3Kdelta; procedure, shortened: as §1
[5] = biological target: T1, Phosphatidylinositol 4,5-bisphosphate 3-kinase catalytic subunit delta isoform; experiment: Inhibition of PI3K p110delta using PIP2 as substrate assessed as PIP3 formation by fluorescence polarization assay
Procedure, shortened: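 Biochemical fluorescence polarization assay following conversion of PIP2 to PIP3 by PI3Kδ; IC50 determined.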

[6] = AUC in Sprague-Dawley rat at 10 mg/kg, po; assay type: ADME, organism-based; design: dose 10 mg/kg, route oral; conditions: plasma
Procedure, shortened: (§2)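 Oral dosing in male Sprague–Dawley rats used an MCT suspension (0.5% methylcellulose/0.2% Tween-80). Cmax, AUC and terminal half-life were taken from plasma concentration–time curves.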

[7] = Cmax in Sprague-Dawley rat at 10 mg/kg, po; assay type: ADME, organism-based; design: dose 10 mg/kg, route oral; conditions: in vivo; procedure, shortened: as §2
[8] = Cmax in Sprague-Dawley rat at 30 mg/kg, po; assay type: ADME, organism-based; design: dose 30 mg/kg, route oral; conditions: in vivo; procedure, shortened: as §2
[9] = Half life in Sprague-Dawley rat at 30 mg/kg, po; assay type: ADME, organism-based; design: dose 30 mg/kg, route oral; conditions: in vivo; procedure, shortened: as §2
[10] = Clearance in CD1 mouse at 1 mg/kg, iv; assay type: ADME, organism-based; design: dose 1 mg/kg, route intravenous; conditions: in vivo
[11] = Volume of distribution at steady state in CD1 mouse at 1 mg/kg, iv; assay type: ADME, organism-based; design: dose 1 mg/kg, route intravenous; conditions: in vivo, read-out: Vdss
Procedure, shortened: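 Single IV dose of 1 mg/kg in 5% DMSO/5% Cremophor to female CD-1 mice. Pharmacokinetic parameters were taken from plasma concentrations over time.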

[12] = Cmax in Sprague-Dawley rat at 5 mg/kg, po; assay type: ADME, organism-based; design: dose 5 mg/kg, route oral; conditions: in vivo; procedure, shortened: as §2
[13] = Clearance in Sprague-Dawley rat at 1 mg/kg, iv; assay type: ADME, organism-based; design: dose 1 mg/kg, route intravenous; conditions: in vivo
Procedure, shortened: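 Male Sprague–Dawley rats received 1 mg/kg intravenously in 5% DMSO/5% Cremophor. In vivo clearance was derived from plasma concentrations over time.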

[14] = AUC in Sprague-Dawley rat at 5 mg/kg, po; assay type: ADME, organism-based; design: dose 5 mg/kg, route oral; conditions: plasma; procedure, shortened: as §2
[15] = AUC in CD1 mouse at 5 mg/kg, po; assay type: ADME, organism-based; design: dose 5 mg/kg, route oral; conditions: plasma
Procedure, shortened: (§3)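 Female CD-1 mice were given a 5 mg/kg oral dose as an MCT suspension (0.5% methylcellulose/0.2% Tween-80). Cmax, AUC and half-life came from the plasma concentration–time profiles.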

[16] = Half life in BALB/c mouse at 20 mg/kg, po; assay type: ADME, organism-based; design: dose 20 mg/kg, route oral; conditions: in vivo
Procedure, shortened: (§4)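 Female Balb/c mice received the compound orally as a suspension in 0.5% methylcellulose/0.2% Tween-80 (MCT). Plasma concentration–time profiles were used to derive Cmax, AUC and terminal half-life.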

[17] = Half life in CD1 mouse at 5 mg/kg, po; assay type: ADME, organism-based; design: dose 5 mg/kg, route oral; conditions: in vivo; procedure, shortened: as §3
[18] = Volume of distribution at steady state in Sprague-Dawley rat at 1 mg/kg, iv; assay type: ADME, organism-based; design: dose 1 mg/kg, route intravenous; conditions: in vivo, read-out: Vdss
Procedure, shortened: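 Male Sprague–Dawley rats were given 1 mg/kg IV in 5% DMSO/5% Cremophor. Pharmacokinetic parameters were taken from plasma concentrations over time.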

[19] = Oral bioavailability in CD1 mouse at 5 mg/kg; assay type: ADME, organism-based; conditions: in vivo
Procedure, shortened: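 Female CD-1 mice received an IV dose of 1 mg/kg in 5% DMSO/5% Cremophor and an oral dose of 5 mg/kg as an MCT suspension (0.5% methylcellulose/0.2% Tween-80). Plasma exposure was compared between the two routes.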

[20] = AUC in Sprague-Dawley rat at 30 mg/kg, po; assay type: ADME, organism-based; design: dose 30 mg/kg, route oral; conditions: plasma; procedure, shortened: as §2
[21] = Cmax in BALB/c mouse at 20 mg/kg, po; assay type: ADME, organism-based; design: dose 20 mg/kg, route oral; conditions: in vivo; procedure, shortened: as §4
[22] = Cmax in BALB/c mouse at 40 mg/kg, po; assay type: ADME, organism-based; design: dose 40 mg/kg, route oral; conditions: in vivo; procedure, shortened: as §4
[23] = Oral bioavailability in Sprague-Dawley rat at 5 mg/kg; assay type: ADME, organism-based; conditions: in vivo
Procedure, shortened: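 Male Sprague–Dawley rats received an IV dose of 1 mg/kg in 5% DMSO/5% Cremophor and an oral dose of 5 mg/kg as an MCT suspension (0.5% methylcellulose/0.2% Tween-80). Plasma exposure was compared between the two routes.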

[24] = AUC in BALB/c mouse at 40 mg/kg, po; assay type: ADME, organism-based; design: dose 40 mg/kg, route oral; conditions: plasma; procedure, shortened: as §4
[25] = Half life in Sprague-Dawley rat at 5 mg/kg, po; assay type: ADME, organism-based; design: dose 5 mg/kg, route oral; conditions: in vivo; procedure, shortened: as §2
[26] = Cmax in CD1 mouse at 5 mg/kg, po; assay type: ADME, organism-based; design: dose 5 mg/kg, route oral; conditions: in vivo; procedure, shortened: as §3
[27] = Half life in BALB/c mouse at 40 mg/kg, po; assay type: ADME, organism-based; design: dose 40 mg/kg, route oral; conditions: in vivo; procedure, shortened: as §4
[28] = Half life in Sprague-Dawley rat at 10 mg/kg, po; assay type: ADME, organism-based; design: dose 10 mg/kg, route oral; conditions: in vivo; procedure, shortened: as §2
[29] = AUC in BALB/c mouse at 20 mg/kg, po; assay type: ADME, organism-based; design: dose 20 mg/kg, route oral; conditions: plasma; procedure, shortened: as §4

Ratio IC50 [1]: 78 | IC50 [2]: 480 nM | Ratio IC50 [3]: 260 | Ratio IC50 [4]: 22
Structure (SMILES): CC(C)(O)C1CCN(Cc2ccc3nc(-c4cccc5[nH]ncc45)nc(N4CCOCC4)c3n2)CC1

Ratio IC50 [1]: 13 | IC50 [2]: 67 nM | Ratio IC50 [3]: 120 | IC50 [5]: 12 nM | Ratio IC50 [4]: 58
Structure (SMILES): Fc1ccc2[nH]ccc2c1-c1nc(N2CCOCC2)c2nc(CN3CCOCC3)ccc2n1

Ratio IC50 [1]: 110 | Ratio IC50 [3]: 910 | IC50 [5]: 4 nM | Ratio IC50 [4]: 170
Structure (SMILES): CC(C)(O)C1CCN(Cc2cc3nc(-c4c(F)ccc5[nH]ccc45)nc(N4CCOCC4)c3s2)CC1

Ratio IC50 [1]: 200 | Ratio IC50 [3]: 1400 | IC50 [5]: 0.6 nM | Ratio IC50 [4]: 220
Structure (SMILES): CC(C)(O)C1CCN(Cc2nc3c(N4CCOCC4)nc(-c4c(F)ccc5[nH]ccc45)nc3s2)CC1

AUC [6]: 11 µM·h | Cmax [7]: 1200 nM | Cmax [8]: 4700 nM | half-life [9]: 4.8 h | clearance [10]: 53 mL/min/kg | Vd [11]: 4.9 L/kg | Cmax [12]: 500 nM | clearance [13]: 59 mL/min/kg | AUC [14]: 2.6 µM·h | AUC [15]: 2.5 µM·h | half-life [16]: 2.9 h | half-life [17]: 2.6 h | Vd [18]: 8.8 L/kg | bioavailability [19]: 80% | AUC [20]: 46 µM·h | Cmax [21]: 3900 nM | Cmax [22]: 14000 nM | bioavailability [23]: 90% | AUC [24]: 63 µM·h | half-life [25]: 2.6 h | Cmax [26]: 900 nM | half-life [27]: 5 h | half-life [28]: 3.8 h | AUC [29]: 13 µM·h
Structure (SMILES): CC(C)(O)C1CCN(Cc2ccc3nc(-c4c(F)ccc5[nH]ccc45)nc(N4CCOCC4)c3n2)CC1

Ratio IC50 [1]: 3.7 | IC50 [2]: 145 nM | Ratio IC50 [3]: 38 | IC50 [5]: 27 nM | Ratio IC50 [4]: 14
Structure (SMILES): OCc1ccc2nc(-c3c(F)ccc4[nH]ccc34)nc(N3CCOCC3)c2n1

Ratio IC50 [1]: 210 | IC50 [2]: 55 nM | Ratio IC50 [3]: 610 | Ratio IC50 [4]: 370
Structure (SMILES): CC(C)(O)C1CCN(Cc2ccc3nc(-c4cccc5[nH]ccc45)nc(N4CCOCC4)c3n2)CC1

IC50 [5]: 1.9 nM
Structure (SMILES): CC(C)(O)C1CCN(Cc2nc3nc(-c4c(F)ccc5[nH]ccc45)nc(N4CCOCC4)c3[nH]2)CC1

Ratio IC50 [1]: 140 | Ratio IC50 [3]: 1500 | Ratio IC50 [4]: 330
Structure (SMILES): CC(C)(O)C1CCN(Cc2nc3c(N4CCOCC4)nc(-c4c(F)ccc5[nH]ccc45)nc3[nH]2)CC1

Ratio IC50 [1]: 73 | IC50 [2]: 145 nM | Ratio IC50 [3]: 43 | IC50 [5]: 2.6 nM | Ratio IC50 [4]: 5.4
Structure (SMILES): CC(C)(O)C1CCN(Cc2ccc3nc(-c4cnc(N)nc4)nc(N4CCOCC4)c3n2)CC1
